The source of these data is ChEMBL document CHEMBL2321868, “The discovery of novel potent trans-3,4-disubstituted pyrrolidine inhibitors of the human aspartic protease renin from in silico three-dimensional (3D) pharmacophore searches” (J Med Chem, 2013).

Data set [1] concerns the target T1, Adrenergic receptor alpha-1 (Homo sapiens, UniProt P35348+P25100+P35368).
T1 sequence (P35348 whole entry): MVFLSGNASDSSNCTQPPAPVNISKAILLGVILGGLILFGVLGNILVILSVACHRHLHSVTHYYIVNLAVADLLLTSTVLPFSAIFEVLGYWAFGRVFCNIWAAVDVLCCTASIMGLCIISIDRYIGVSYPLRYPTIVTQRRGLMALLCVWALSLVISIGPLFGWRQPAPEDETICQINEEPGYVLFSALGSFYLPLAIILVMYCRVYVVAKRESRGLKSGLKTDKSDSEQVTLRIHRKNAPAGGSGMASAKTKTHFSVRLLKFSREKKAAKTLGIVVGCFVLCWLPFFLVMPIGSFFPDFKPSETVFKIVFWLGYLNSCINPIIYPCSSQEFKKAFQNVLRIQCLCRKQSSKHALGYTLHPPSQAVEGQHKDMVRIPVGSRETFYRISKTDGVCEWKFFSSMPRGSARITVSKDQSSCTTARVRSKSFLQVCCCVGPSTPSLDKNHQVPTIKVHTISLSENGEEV
T1 sequence (P25100 whole entry): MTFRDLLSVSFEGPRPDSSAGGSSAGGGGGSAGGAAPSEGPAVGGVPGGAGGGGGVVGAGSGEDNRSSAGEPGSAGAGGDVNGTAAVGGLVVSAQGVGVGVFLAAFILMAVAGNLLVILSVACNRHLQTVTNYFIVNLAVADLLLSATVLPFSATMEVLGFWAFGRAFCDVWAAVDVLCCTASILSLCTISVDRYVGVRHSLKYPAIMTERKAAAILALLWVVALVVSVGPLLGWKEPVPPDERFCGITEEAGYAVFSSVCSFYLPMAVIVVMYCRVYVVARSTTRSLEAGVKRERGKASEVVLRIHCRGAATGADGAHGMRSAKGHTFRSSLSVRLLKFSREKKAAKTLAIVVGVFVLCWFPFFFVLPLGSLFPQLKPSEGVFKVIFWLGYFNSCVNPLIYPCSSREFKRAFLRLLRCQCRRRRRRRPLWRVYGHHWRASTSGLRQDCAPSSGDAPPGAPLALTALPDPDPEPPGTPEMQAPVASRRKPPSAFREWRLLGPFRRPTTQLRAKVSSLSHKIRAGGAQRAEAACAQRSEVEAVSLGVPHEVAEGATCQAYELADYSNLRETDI
T1 sequence (P35368 whole entry): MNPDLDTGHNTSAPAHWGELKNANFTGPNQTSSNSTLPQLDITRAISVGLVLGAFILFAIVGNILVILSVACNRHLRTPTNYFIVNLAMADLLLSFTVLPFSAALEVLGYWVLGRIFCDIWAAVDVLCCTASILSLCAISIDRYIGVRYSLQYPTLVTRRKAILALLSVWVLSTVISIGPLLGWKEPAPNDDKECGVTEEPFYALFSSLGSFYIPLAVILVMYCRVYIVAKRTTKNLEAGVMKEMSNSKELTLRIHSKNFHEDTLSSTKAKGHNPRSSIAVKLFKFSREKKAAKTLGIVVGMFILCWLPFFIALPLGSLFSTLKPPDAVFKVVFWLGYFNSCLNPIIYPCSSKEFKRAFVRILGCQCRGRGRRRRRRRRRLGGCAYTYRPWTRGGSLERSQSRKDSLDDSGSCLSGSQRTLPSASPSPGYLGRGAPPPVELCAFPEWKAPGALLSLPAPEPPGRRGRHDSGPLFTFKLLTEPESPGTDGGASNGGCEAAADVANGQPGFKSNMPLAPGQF
The data set can be described thus: Inhibition of alpha-1 adrenoceptor (unknown origin).

A short description of data set [2]: Cmax in jugular vein cannulated Sprague-Dawley rat at 6 mg/kg, po by HPLC-MS analysis. Format: ADME, organism-based. Also on record: dose 6 mg/kg, route oral. As to conditions: in vivo. The gist of the method:
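Cannulated, fed Sprague–Dawley rats were given 2 mg/kg intravenously and 6 mg/kg orally. Oral bioavailability came from the two routes. t1/2, plasma clearance and Vdss were estimated. Oral Cmax and AUC were taken over 0–24 h.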

For another data set, the target named is T2, Cathepsin E (Homo sapiens, UniProt P14091).
T2 sequence (P14091 whole entry): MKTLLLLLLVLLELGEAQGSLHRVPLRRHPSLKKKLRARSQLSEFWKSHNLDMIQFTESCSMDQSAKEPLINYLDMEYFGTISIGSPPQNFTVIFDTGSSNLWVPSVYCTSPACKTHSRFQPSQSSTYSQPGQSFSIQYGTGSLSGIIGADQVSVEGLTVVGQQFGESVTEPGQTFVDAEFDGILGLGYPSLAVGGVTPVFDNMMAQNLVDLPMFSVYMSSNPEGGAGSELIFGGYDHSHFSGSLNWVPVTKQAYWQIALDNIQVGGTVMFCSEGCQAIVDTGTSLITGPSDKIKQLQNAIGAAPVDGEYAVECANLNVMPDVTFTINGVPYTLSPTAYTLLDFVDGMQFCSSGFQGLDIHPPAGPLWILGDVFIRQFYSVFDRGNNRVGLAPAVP
Put plainly: Inhibition of human recombinant cathepsin-E expressed in Escherichia coli using Ac- E-D(EDANS)-KPILFFRLG-K(Dabcyl)-E-Amid as substrate incubated for 1 hr prior to substrate addition measured after 1 hr by FRET-based enzymatic assay.

The target of data set [3] is T3, 5-hydroxytryptamine receptor 1A (Homo sapiens, UniProt P08908).
T3 sequence (P08908 whole entry): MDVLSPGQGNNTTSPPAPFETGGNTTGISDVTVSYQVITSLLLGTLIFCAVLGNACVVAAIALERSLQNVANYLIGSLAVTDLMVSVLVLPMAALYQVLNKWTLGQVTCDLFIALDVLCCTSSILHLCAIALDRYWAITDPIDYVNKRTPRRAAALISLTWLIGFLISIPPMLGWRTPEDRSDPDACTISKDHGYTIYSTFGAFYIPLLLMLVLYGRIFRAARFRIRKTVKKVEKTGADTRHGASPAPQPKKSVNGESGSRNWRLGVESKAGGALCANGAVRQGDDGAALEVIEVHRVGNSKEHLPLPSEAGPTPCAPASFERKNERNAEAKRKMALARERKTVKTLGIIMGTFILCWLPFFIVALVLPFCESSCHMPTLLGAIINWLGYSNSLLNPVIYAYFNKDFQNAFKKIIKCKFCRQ
The data set can be described thus: Inhibition of 5-HT1A (unknown origin).

As usually defined, the IC50 is the concentration that gives 50% inhibition. What is called Cmax is the peak of the concentration-time curve.

Take `COCCCOc1cc(C(=O)N(C[C@@H]2CNC[C@H]2Cc2ccccc2)C(C)C)ccc1OC.Cl`: the 50% inhibitory concentration (IC50) in data set [1] is over 1000 nM; at Cathepsin E, over 30000 nM; in data set [3] it was over 1000 nM. The compound also had a Cmax in data set [2] of 1310 nM.
